From ChEMBL document CHEMBL1132174, “Anti-AIDS agents. 37. Synthesis and structure-activity relationships of (3'R,4'R)-(+)-cis-khellactone derivatives as novel potent anti-HIV agents” (J Med Chem, 1999)

Experiments:
CEM-SS [1] = assay: The compound was tested for anti HIV activity in CEM-SS cell lines; format: functional, cell-based; conditions: Homo sapiens
Procedure, shortened: (§1)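 Run at NCI in the CEM-SS T4 lymphocyte line. The agent was dissolved in DMSO, diluted 1:100 in medium, then serially diluted in half-log10 steps, giving a 1:200 final compound dilution. Cells were added, followed shortly by HIV-1, and incubated for 6 days at 37 °C in 5% CO2. Viable cells were read by XTT formazan spectrophotometry, with microscopic confirmation. Drug-treated infected wells were compared against drug-treated uninfected (toxicity) wells and untreated controls.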

[2] = Therapeutic index in H9 lymphocytes.; format: cell-based; conditions: human, read-out: Therapeutic index
[3] = Therapeutic index value of the cpmpound against CEM-SS cells; format: cell-based; conditions: human, read-out: Therapeutic index; procedure, shortened: as §1
[4] = test system: Human immunodeficiency virus 1; assay: Antiviral activity against HIV-1 in H9 lymphocytes.; format: functional, organism-based
[5] = test system: Human immunodeficiency virus 1; assay: Anti-HIV activity in H9 lymphocytes.; format: functional, organism-based
H9 = assay: The compound was tested for anti HIV activity in H9 lymphocytes; No suppression; format: functional, cell-based, Homo sapiens
[6] = Therapeutic index value against H9 lymphocytes; No suppression; format: cell-based; conditions: human
CEM-SS [7] = assay: The compound was tested for anti HIV activity in CEM-SS cell lines; Inactive; format: functional, cell-based, Homo sapiens; procedure, shortened: as §1
[8] = Therapeutic index value of the cpmpound against CEM-SS cells; Inactive; format: cell-based; conditions: human; procedure, shortened: as §1

| SMILES | EC50 (CEM-SS [1]) | IC50 (CEM-SS [1]) | selectivity ratio [2] | selectivity ratio [3] | EC50 [4] | IC50 ([5]; Human immunodeficiency virus 1) | EC50 (H9) | Therapeutic index [6] | IC50 [5] | EC50 (CEM-SS [7]) | Therapeutic index [8] |
| --- | --- | --- | --- | --- | --- | --- | --- | --- | --- | --- | --- |
| CC(C)c1cc(=O)oc2c3c(ccc12)OC(C)(C)[C@H](OC(=O)C12CCC(C)(C(=O)O1)C2(C)C)[C@@H]3OC(=O)C12CCC(C)(C(=O)O1)C2(C)C (stereo partly drawn) | 0.584 µM | > 128 µM | > 4790 | > 219 | 31.5 nM | > 151 µM |  |  |  |  |  |
| COc1cc2ccc3c(c2oc1=O)[C@@H](OC(=O)C12CCC(C)(C(=O)O1)C2(C)C)[C@@H](OC(=O)C12CCC(C)(C(=O)O1)C2(C)C)C(C)(C)O3 (stereo partly drawn) | 0.494 µM | 16.8 µM | > 64300 | 34 | 2.38 nM | > 153 µM |  |  |  |  |  |
| Cc1cc(=O)oc2c3c(ccc12)OC(C)(C)[C@H](OC(=O)Nc1cccc2ccccc12)[C@@H]3OC(=O)Nc1cccc2ccccc12 |  |  |  |  |  | 98 µM | Not Active | Not Active |  |  |  |
| CC1(C)Oc2ccc3ccc(=O)oc3c2[C@@H](OC(=O)C23CCC(C)(C(=O)O2)C3(C)C)[C@H]1OC(=O)C12CCC(C)(C(=O)O1)C2(C)C (stereo partly drawn) | 0.26 µM | 26 µM | 137000 | 100 | 0.256 nM | 35 µM |  |  |  |  |  |
| Cc1cc2ccc(=O)oc2c2c1OC(C)(C)[C@H](OC(=O)C13CCC(C)(C(=O)O1)C3(C)C)[C@@H]2OC(=O)C12CCC(C)(C(=O)O1)C2(C)C (stereo partly drawn) | 0.376 µM | > 200 µM | 218 | > 532 | 151 nM | 33 µM |  |  |  |  |  |
| Cc1cc2c(c3oc(=O)ccc13)[C@@H](OC(=O)C13CCC(C)(C(=O)O1)C3(C)C)[C@@H](OC(=O)C13CCC(C)(C(=O)O1)C3(C)C)C(C)(C)O2 (stereo partly drawn) | 0.0635 µM | > 200 µM | > 3.97e+08 | > 3150 | 0.000239 nM | > 95 µM |  |  |  |  |  |
| COc1cc2c(c3oc(=O)ccc13)[C@@H](OC(=O)C13CCC(C)(C(=O)O1)C3(C)C)[C@@H](OC(=O)C13CCC(C)(C(=O)O1)C3(C)C)C(C)(C)O2 (stereo partly drawn) | 0.128 µM | > 200 µM | > 797000 | > 1560 | 0.192 nM | > 153 µM |  |  |  |  |  |
| Cc1cc(=O)oc2c3c(ccc12)OC(C)(C)[C@H](OC(=O)C12CCC(C)(C(=O)O1)C2(C)C)[C@@H]3OC(=O)C12CCC(C)(C(=O)O1)C2(C)C (stereo in doubt; 19) |  |  |  |  |  |  |  |  | > 157 µM |  |  |
| CC1(C)Oc2ccc3c(C(F)(F)F)cc(=O)oc3c2[C@@H](OC(=O)C23CCC(C)(C(=O)O2)C3(C)C)[C@H]1OC(=O)C12CCC(C)(C(=O)O1)C2(C)C (stereo partly drawn) |  |  | > 80.1 |  | 1810 nM | > 145 µM |  |  |  |  |  |
| Cc1cc(=O)oc2c3c(ccc12)OC(C)(C)[C@H](OS(=O)(=O)CC12CCC(CC1=O)C2(C)C)[C@@H]3O (stereo in doubt; 23) |  |  |  |  |  | 45 µM | Not Active | Not Active |  |  |  |
| Cc1cc(=O)oc2c3c(ccc12)OC(C)(C)[C@H](OC(=O)C12CCC(C)(C(=O)O1)C2(C)C)[C@@H]3OC(=O)C12CC3CC(CC(C3)C1)C2 (stereo partly drawn) |  |  | 35.5 |  | 600 nM | 21.3 µM |  |  |  |  |  |
| Cc1cc(=O)oc2c3c(ccc12)OC(C)(C)[C@H](OC(=O)C12CCC(C)(C(=O)O1)C2(C)C)[C@@H]3OC(=O)C12CCC(C)(C(=O)O1)C2(C)C (stereo in doubt; 8) | 0.0635 µM | > 200 µM |  | > 3150 |  | > 126 µM |  |  |  |  |  |
| CC(=O)O[C@@H]1c2c(ccc3c(C)cc(=O)oc23)OC(C)(C)[C@@H]1OC(C)=O |  |  | 2.06 |  | 83100 nM | 171 µM |  |  |  |  |  |
| CC1(C)Oc2ccc3c(-c4ccccc4)cc(=O)oc3c2[C@@H](OC(=O)C23CCC(C)(C(=O)O2)C3(C)C)[C@H]1OC(=O)C12CCC(C)(C(=O)O1)C2(C)C (stereo partly drawn) |  |  | > 1190 |  | 120 nM | > 143 µM |  |  |  |  |  |
| CC(=O)O[C@@H]1[C@H](OC(=O)C23CC4CC(CC(C4)C2)C3)c2c(ccc3c(C)cc(=O)oc23)OC1(C)C |  |  | 16.7 |  | 1140 nM | 19 µM |  |  |  |  |  |
| Cc1cc(=O)oc2c3c(ccc12)OC(C)(C)[C@H](O)[C@@H]3OC(=O)C12CCC(C)(C(=O)O1)C2(C)C (stereo partly drawn) |  |  |  |  |  | > 219 µM |  |  |  |  |  |
| CCCc1cc(=O)oc2c3c(ccc12)OC(C)(C)[C@H](OC(=O)C12CCC(C)(C(=O)O1)C2(C)C)[C@@H]3OC(=O)C12CCC(C)(C(=O)O1)C2(C)C (stereo partly drawn) | 0.763 µM | > 200 µM | > 8630 | > 262 | 17.5 nM | > 151 µM |  |  |  |  |  |
| CC(=O)O[C@@H]1[C@H](OC(=O)C23CCC(C)(C(=O)O2)C3(C)C)c2c(ccc3c(C)cc(=O)oc23)OC1(C)C (stereo partly drawn) |  |  | 2230 |  | 55.2 nM | 123 µM |  |  |  |  |  |
| Cc1cc(=O)oc2c3c(ccc12)OC(C)(C)[C@H](O)[C@@H]3OC(=O)C12CC3CC(CC(C3)C1)C2 |  |  |  |  |  | 43.2 µM | Not Active | Not Active |  |  |  |
| Cc1cc(=O)oc2c3c(ccc12)OC(C)(C)[C@H](OC(=O)CC(C)C)[C@@H]3OC(=O)CC(C)C |  |  |  |  |  | 42 µM | Not Active | Not Active |  |  |  |
| Cc1cc2ccc3c(c2oc1=O)[C@@H](OC(=O)C12CCC(C)(C(=O)O1)C2(C)C)[C@@H](OC(=O)C12CCC(C)(C(=O)O1)C2(C)C)C(C)(C)O3 (stereo partly drawn) | 0.213 µM | > 12.5 µM | > 2.15e+06 | > 58.7 | 0.0525 nM | > 113 µM |  |  |  |  |  |
| Cc1cc(=O)oc2c3c(ccc12)OC(C)(C)[C@H](OS(=O)(=O)CC12CCC(CC1=O)C2(C)C)[C@@H]3O (stereo in doubt; 22) |  |  |  |  |  |  |  |  | 42 µM |  |  |
| Cc1cn([C@H]2C[C@H](N=[N+]=[N-])[C@@H](CO)O2)c(=O)[nH]c1=O [ZIDOVUDINE] | 0.0038 µM | > 1 µM |  |  | 4500 nM |  |  |  |  |  |  |
| Cc1cc(=O)oc2c3c(ccc12)OC(C)(C)[C@H](OC(=O)c1cccc(Br)c1)[C@@H]3OC(=O)c1cccc(Br)c1 |  |  |  |  |  | > 91.6 µM | Not Active | Not Active |  |  |  |
| COc1cc(=O)oc2c3c(ccc12)OC(C)(C)[C@H](OC(=O)C12CCC(C)(C(=O)O1)C2(C)C)[C@@H]3OC(=O)C12CCC(C)(C(=O)O1)C2(C)C (stereo partly drawn) | 0.125 µM | > 200 µM | > 51200 | > 1600 | 2.99 nM | > 153 µM |  |  |  |  |  |
| COc1cc2ccc(=O)oc2c2c1OC(C)(C)[C@H](OC(=O)C13CCC(C)(C(=O)O1)C3(C)C)[C@@H]2OC(=O)C12CCC(C)(C(=O)O1)C2(C)C (stereo partly drawn) |  | > 200 µM | > 9.68 |  | 15800 nM | > 153 µM |  |  |  | Not Active | Not Active |
